Calls of active or inactive are those of the source. The calls are words filed in the database; no cut-off is given here.
Key:
[1] = test system: MDA-MB-231; assay: Growth inhibition of human MDA-MB-231 cells after 72 hrs by ATPlite assay; assay type: functional; conditions: MDA-MB-231, 72 h
Summary of the method: (§1)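 Cells seeded at about 3000 per well, grown 24 h, then given fresh medium and test compound in triplicate at 0.5 to 100µM in DMSO (0.5% final). Exposure 72 h at 37 °C, 5% CO₂. Viability measured by ATPlite luminescence and normalized to DMSO-treated controls. GI50 obtained by curve fitting. HeLa cultured in DMEM/10% FBS; MCF7, MDA-MB-231 and PC3 cultured in RPMI+GlutaMAX/10% FBS.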

[2] = test system: Plasma; assay: Metabolic stability in rat plasma assessed as compound remaining at 1 uM after 60 mins by Lc/Ms method; assay type: ADME, cell-free; conditions: 1 h
Summary of the method: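 Compound at 1 µM (2.5% DMSO final) in fresh rat plasma at 37 °C. Stopped at 0, 30 and 60 min with two volumes methanol plus internal standard, then LC-MS. Percent parent remaining relative to 0 min, from peak area ratios to internal standard. Duplicate runs, with a plasma-labile positive control.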

[3] = biological target: Vascular endothelial growth factor receptor 2 (Homo sapiens) (UniProt P35968); assay: Inhibition of KDR at 10 uM
[4] = test system: Platelet-derived growth factor receptor alpha (Homo sapiens), P16234 [T674I]; assay: Inhibition of PDGFRA T674I mutant at 10 uM
[5] = test system: MCF7; assay: Growth inhibition of human MCF7 cells after 72 hrs by ATPlite assay; assay type: functional; conditions: MCF7, 72 h; summary of the method: as §1
[6] = biological target: Inhibitor of nuclear factor kappa-B kinase subunit alpha (Homo sapiens) (UniProt O15111); assay: Inhibition of IKKalpha at 10 uM
[7] = test system: Receptor-type tyrosine-protein kinase FLT3 (Homo sapiens), P36888 [D835Y]; assay: Inhibition of FLT3 D835Y mutant at 10 uM
[8] = biological target: Tyrosine-protein kinase ABL1 (Homo sapiens) (UniProt P00519); assay: Inhibition of ABL1 […] mutant at 10 uM
[9] = biological target: RAC-alpha serine/threonine-protein kinase (Homo sapiens) (UniProt P31749); assay: Inhibition of AKT1 by biochemical assay
[10] = biological target: Cyclin-dependent kinase 5/CDK5 activator 1 (Homo sapiens) (UniProt Q00535+Q15078); assay: Inhibition of CDK5/P25 at 10 uM; assay type: protein-complex assay
[11] = biological target: Interleukin-1 receptor-associated kinase 1 (Homo sapiens) (UniProt P51617); assay: Inhibition of IRAK1 at 10 uM
[12] = test system: Platelet-derived growth factor receptor alpha (Homo sapiens), P16234 [V561D]; assay: Inhibition of PDGFRA V561D mutant at 10 uM
[13] = biological target: Mitogen-activated protein kinase kinase kinase kinase 4 (Homo sapiens) (UniProt O95819); assay: Inhibition of MAP4K4 at 10 uM
[14] = test system: Liver microsomes; assay: Metabolic stability in rat liver microsomes; assay type: ADME, Microsome
Summary of the method: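 Rat liver microsomes (1 mg/ml protein) with 4µM compound in 50mM phosphate pH 7.2. Pre-incubated 5 min at 37.5 °C, then started with 2mM NADPH and run 1 h. Samples taken every 15 min, quenched in methanol with internal standard, analyzed by LC-MS. Duplicate runs alongside two control compounds of known half-life. Half-life reported.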

[15] = biological target: Maternal embryonic leucine zipper kinase (Homo sapiens) (UniProt Q14680); assay: Inhibition of MELK at 10 uM
[16] = biological target: BDNF/NT-3 growth factors receptor (Homo sapiens) (UniProt Q16620); assay: Inhibition of NTRK2 at 10 uM
[17] = test system: Proto-oncogene tyrosine-protein kinase receptor Ret (Homo sapiens), P07949 [Y791F]; assay: Inhibition of RET Y791F mutant at 10 uM
[18] = biological target: NT-3 growth factor receptor (Homo sapiens) (UniProt Q16288); assay: Inhibition of NTRK3 at 10 uM
[19] = biological target: T1, Phosphatidylinositol 4,5-bisphosphate 3-kinase catalytic subunit delta isoform (Homo sapiens, UniProt O00329); assay: Inhibition of PI3Kdelta; conditions: read-out: I50
T1 sequence (O00329 whole entry): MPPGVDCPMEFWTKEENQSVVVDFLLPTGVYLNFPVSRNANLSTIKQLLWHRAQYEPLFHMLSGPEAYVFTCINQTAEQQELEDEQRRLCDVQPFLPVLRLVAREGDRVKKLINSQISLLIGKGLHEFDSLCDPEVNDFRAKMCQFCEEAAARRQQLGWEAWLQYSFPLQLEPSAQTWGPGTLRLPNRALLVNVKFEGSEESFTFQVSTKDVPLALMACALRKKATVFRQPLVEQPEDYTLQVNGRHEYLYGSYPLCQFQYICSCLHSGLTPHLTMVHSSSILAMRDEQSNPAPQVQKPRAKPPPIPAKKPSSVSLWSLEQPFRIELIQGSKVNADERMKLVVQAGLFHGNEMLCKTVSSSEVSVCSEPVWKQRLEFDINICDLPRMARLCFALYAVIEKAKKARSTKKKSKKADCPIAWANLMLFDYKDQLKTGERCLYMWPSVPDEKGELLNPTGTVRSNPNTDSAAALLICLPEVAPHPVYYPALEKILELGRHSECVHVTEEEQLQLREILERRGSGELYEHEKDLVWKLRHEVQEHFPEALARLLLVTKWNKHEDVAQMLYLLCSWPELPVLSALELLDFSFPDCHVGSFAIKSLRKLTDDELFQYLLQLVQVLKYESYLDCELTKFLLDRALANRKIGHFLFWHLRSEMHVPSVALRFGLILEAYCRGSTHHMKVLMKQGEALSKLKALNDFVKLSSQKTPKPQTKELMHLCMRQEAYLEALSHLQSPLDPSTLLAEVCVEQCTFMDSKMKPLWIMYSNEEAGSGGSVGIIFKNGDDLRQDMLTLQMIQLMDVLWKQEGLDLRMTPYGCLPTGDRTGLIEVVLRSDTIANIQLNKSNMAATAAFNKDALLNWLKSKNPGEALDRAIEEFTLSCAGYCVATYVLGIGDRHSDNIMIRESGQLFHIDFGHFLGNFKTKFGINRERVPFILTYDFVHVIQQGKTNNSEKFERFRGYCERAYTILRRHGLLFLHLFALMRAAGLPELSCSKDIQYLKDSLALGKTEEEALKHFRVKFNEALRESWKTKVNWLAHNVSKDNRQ

[20] = test system: U-87MG ATCC; assay: Growth inhibition of human U87 cells grown as spheroids assessed reduction in decrease in spheroid volumes reated consecutively for 6 days by hanging drop method; assay type: functional, cell-based
Summary of the method: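 U87 glioblastoma spheroids formed by hanging drop, 200 cells per 20 µl drop, inverted for 5 days in a humidity chamber. Spheroids moved onto 1% low-melt agarose-coated wells. Compound or DMSO added every 24 h for 6 days. Volume (µm³) calculated from length and width measured with an optical micrometer. Four independent experiments.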

[21] = test system: Leucine-rich repeat serine/threonine-protein kinase 2 (Homo sapiens), Q5S007 [G2019S]; assay: Inhibition of LRKK2 G2019S mutant at 10 uM
[22] = biological target: Mitogen-activated protein kinase 9 (Homo sapiens) (UniProt P45984); assay: Inhibition of JNK2 at 10 uM
[23] = biological target: Tyrosine-protein kinase SYK (Homo sapiens) (UniProt P43405); assay: Inhibition of SYK at 10 uM

Sequence of Inhibitor of nuclear factor kappa-B kinase subunit alpha (Homo sapiens) (O15111 whole entry): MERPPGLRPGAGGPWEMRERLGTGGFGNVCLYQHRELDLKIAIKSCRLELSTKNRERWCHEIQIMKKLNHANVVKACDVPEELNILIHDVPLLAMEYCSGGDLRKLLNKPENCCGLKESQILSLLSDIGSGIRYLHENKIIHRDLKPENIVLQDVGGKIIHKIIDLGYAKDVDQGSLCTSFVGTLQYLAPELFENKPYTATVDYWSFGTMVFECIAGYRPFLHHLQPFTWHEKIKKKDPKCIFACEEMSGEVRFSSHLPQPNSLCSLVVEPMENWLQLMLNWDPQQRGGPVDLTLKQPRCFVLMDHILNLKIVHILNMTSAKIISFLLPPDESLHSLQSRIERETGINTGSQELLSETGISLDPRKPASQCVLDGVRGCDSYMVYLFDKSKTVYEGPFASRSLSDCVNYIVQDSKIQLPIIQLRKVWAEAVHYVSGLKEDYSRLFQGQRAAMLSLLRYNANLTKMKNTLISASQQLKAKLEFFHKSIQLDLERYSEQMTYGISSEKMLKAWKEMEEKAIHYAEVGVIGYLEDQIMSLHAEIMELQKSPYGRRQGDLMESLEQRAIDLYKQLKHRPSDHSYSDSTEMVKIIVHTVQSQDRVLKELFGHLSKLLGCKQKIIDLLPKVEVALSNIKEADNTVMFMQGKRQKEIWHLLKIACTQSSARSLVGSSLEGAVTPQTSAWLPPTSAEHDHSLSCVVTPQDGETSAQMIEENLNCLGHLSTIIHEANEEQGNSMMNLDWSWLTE
Sequence of BDNF/NT-3 growth factors receptor (Homo sapiens) (Q16620 32-822 limits assumed): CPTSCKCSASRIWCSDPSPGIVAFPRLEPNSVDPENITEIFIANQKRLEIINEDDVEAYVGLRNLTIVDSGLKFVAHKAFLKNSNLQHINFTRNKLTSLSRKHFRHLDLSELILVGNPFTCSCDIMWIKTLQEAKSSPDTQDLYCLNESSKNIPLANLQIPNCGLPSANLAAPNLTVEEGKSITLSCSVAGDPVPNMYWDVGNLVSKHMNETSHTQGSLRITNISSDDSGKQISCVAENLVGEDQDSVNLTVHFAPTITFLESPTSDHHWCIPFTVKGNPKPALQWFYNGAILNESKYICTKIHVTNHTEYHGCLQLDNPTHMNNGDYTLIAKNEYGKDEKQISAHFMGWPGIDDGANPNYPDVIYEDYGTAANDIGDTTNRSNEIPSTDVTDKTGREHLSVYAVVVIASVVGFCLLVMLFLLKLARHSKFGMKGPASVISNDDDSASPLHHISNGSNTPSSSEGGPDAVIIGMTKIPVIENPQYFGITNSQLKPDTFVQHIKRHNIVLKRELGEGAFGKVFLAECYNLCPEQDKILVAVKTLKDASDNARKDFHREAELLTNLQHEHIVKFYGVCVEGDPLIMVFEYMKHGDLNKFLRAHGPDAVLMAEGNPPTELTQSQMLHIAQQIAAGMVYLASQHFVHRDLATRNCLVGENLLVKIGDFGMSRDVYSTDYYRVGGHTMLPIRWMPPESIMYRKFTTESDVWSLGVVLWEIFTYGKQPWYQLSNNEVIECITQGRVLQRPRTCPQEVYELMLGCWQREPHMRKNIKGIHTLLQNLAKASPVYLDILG
Sequence of Platelet-derived growth factor receptor alpha (Homo sapiens), P16234 [T674I] (P16234 whole entry T674I): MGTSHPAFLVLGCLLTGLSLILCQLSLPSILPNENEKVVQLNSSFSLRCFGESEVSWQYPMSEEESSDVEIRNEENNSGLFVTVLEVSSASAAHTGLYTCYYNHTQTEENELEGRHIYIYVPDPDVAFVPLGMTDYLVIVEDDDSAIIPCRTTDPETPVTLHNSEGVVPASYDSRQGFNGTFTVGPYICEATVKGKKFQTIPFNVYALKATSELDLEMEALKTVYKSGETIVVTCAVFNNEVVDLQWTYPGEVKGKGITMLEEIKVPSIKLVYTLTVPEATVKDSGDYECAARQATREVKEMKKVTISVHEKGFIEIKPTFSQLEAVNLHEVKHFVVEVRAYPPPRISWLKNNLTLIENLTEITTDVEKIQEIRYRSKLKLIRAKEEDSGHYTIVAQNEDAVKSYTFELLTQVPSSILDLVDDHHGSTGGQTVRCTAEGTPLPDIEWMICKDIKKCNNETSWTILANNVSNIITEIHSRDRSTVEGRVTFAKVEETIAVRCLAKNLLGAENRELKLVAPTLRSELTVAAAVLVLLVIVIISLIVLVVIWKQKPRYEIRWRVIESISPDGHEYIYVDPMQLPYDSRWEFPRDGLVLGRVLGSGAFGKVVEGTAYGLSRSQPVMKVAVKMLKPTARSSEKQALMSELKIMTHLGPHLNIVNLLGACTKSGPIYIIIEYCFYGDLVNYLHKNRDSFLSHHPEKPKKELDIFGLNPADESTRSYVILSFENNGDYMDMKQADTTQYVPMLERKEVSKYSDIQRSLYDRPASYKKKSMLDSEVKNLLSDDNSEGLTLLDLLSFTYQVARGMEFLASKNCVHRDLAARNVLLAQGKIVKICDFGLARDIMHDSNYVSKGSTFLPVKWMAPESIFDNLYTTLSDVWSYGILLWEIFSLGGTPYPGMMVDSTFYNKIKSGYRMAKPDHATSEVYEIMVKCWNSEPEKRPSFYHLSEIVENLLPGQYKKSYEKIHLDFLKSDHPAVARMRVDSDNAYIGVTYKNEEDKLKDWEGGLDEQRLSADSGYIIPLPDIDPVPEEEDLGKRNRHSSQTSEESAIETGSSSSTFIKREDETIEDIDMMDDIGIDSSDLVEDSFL
Sequence of Tyrosine-protein kinase ABL1 (Homo sapiens) (P00519 whole entry): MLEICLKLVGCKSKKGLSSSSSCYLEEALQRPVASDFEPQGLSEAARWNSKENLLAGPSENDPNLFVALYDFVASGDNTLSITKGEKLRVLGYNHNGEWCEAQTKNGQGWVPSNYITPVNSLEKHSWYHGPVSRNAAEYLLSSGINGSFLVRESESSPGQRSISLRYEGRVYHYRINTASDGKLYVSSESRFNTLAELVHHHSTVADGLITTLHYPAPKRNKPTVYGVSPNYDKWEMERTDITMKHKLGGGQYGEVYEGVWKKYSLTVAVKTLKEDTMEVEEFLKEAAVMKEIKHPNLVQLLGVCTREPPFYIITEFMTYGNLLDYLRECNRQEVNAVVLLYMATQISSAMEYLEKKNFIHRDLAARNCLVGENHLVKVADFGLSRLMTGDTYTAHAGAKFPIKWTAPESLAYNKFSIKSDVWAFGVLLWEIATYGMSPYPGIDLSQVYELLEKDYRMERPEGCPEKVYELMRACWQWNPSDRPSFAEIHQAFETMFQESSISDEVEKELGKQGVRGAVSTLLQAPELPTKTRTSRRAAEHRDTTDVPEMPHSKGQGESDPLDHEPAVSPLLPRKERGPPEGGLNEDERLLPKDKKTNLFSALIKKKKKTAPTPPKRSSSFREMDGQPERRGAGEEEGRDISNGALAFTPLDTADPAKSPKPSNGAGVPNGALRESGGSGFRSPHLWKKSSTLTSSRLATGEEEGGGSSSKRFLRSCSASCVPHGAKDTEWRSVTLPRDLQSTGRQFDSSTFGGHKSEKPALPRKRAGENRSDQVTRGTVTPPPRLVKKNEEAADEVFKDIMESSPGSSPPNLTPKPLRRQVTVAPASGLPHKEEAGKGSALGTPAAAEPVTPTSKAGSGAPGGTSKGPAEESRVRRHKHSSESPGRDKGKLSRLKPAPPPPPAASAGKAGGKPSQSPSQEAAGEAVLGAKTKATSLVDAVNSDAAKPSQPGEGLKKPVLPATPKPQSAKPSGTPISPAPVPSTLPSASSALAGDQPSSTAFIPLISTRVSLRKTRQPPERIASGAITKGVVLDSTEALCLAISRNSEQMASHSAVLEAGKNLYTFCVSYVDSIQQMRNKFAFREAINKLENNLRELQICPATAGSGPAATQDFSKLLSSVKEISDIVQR
Sequence of Vascular endothelial growth factor receptor 2 (Homo sapiens) (P35968 whole entry): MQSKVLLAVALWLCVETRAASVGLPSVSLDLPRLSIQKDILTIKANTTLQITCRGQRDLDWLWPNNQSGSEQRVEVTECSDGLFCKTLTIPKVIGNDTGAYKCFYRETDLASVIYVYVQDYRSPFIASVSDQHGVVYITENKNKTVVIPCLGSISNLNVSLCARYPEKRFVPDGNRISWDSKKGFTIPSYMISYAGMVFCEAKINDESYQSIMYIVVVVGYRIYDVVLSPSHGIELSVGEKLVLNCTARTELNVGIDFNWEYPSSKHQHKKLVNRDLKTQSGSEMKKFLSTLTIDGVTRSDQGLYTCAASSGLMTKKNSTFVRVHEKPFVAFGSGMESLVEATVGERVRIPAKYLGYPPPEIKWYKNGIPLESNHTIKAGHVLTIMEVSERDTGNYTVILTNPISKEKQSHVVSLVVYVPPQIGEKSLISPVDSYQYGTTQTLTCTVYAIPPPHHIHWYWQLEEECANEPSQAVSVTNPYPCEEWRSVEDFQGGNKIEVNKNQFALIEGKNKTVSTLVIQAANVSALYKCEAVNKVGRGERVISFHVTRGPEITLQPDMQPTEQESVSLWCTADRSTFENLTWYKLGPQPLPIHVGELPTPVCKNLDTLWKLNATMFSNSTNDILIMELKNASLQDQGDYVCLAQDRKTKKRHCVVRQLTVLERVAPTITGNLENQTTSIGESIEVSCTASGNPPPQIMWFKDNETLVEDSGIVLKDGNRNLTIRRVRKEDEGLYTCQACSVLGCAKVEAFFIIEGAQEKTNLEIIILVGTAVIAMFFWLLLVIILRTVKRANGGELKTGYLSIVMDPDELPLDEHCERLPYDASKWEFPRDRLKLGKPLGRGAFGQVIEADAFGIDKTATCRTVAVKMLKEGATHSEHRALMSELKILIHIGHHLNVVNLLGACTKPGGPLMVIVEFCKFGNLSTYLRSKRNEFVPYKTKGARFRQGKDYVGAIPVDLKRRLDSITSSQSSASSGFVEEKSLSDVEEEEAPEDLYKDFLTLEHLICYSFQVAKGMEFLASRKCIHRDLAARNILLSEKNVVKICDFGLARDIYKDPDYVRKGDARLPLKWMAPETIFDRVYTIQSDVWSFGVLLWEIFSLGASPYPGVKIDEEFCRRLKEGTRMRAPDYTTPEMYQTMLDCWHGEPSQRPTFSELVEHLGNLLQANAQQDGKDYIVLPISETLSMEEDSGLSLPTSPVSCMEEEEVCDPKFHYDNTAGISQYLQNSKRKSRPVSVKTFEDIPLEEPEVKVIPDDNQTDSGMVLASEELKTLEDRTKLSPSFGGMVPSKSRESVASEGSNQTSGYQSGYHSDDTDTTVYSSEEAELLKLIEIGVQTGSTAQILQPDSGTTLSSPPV

GI50 [1]: 7.84 µM | Stability [2]: 97% | inhibition [3]: > 50% | inhibition [4]: > 50% | GI50 [5]: 2.58 µM | inhibition [6]: > 50% | inhibition [7]: > 50% | inhibition [8]: > 50% | inhibition [9]: inactive | inhibition [10]: > 50% | inhibition [11]: > 50% | inhibition [12]: > 50% | inhibition [13]: > 50% | t1/2 [14]: 35 min | inhibition [15]: > 50% | inhibition [16]: > 50% | inhibition [17]: > 50% | inhibition [18]: > 50% | IC50 [19]: 39 µM | inhibition [21]: > 50% | inhibition [22]: > 50% | inhibition [23]: > 50%
SMILES: C(#Cc1n[nH]c2ccccc12)c1ccncc1
growth inhibition (GI) [20]: Active

From ChEMBL document CHEMBL1629532, “Design, synthesis, and structure-activity relationships of 3-ethynyl-1H-indazoles as inhibitors of the phosphatidylinositol 3-kinase signaling pathway” (J Med Chem, 2010)
